# From ChEMBL document CHEMBL4261600 (Eur J Med Chem, 2018)
# Active and inactive are the calls of the source. No cut-off for these calls is given here.
# Experiments:
# [1] = test system: MV4-11; test: Antiproliferative activity against human MV4-11 cells after 72 hrs by Celltiter-Glo assay; type: functional; conditions: MV4-11, 72 h
# Summary of the method: (§1)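 Cells seeded at 3000/well in 96-well plates, exposed to serially diluted compound for 72 h at 37 °C, 5% CO2. Viability read by CellTiter-Glo luminescence and normalized to DMSO control. GI50 derived from curve fit, mean of three independent measurements. Culture media: DMEM/10% FBS for adherent lines; IMDM for MV4-11 and MEC-1/2; RPMI 1640 for suspension lines and CHL.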
# [2] = Antiproliferative activity against human MEC1 cells after 72 hrs by Celltiter-Glo assay; type: functional; conditions: MEC1, 72 h; summary of the method: as §1
# [3] = molecular target: CDK9/Cyclin K (Homo sapiens, UniProt P50750); test: Inhibition of CDK9/Cyclin K (unknown origin) using PDKtide as substrate incubated at 37 degreeC for 1 hr followed by incubation at room temperature for 5 mins by ADP-Glo reagent based luminescence assay; type: protein-complex assay
# Sequence of CDK9/Cyclin K (P50750 whole entry): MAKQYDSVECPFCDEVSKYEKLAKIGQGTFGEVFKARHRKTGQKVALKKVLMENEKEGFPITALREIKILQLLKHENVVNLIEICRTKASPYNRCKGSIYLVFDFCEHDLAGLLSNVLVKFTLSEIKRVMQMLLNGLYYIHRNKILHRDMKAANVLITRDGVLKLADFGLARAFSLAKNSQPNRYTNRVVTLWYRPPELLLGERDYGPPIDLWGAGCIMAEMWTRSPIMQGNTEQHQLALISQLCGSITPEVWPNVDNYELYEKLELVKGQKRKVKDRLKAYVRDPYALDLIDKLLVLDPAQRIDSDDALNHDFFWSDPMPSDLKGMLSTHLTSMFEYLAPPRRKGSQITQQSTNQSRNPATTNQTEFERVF
# Sequence of CDK9/Cyclin K (O75909 whole entry, further chain): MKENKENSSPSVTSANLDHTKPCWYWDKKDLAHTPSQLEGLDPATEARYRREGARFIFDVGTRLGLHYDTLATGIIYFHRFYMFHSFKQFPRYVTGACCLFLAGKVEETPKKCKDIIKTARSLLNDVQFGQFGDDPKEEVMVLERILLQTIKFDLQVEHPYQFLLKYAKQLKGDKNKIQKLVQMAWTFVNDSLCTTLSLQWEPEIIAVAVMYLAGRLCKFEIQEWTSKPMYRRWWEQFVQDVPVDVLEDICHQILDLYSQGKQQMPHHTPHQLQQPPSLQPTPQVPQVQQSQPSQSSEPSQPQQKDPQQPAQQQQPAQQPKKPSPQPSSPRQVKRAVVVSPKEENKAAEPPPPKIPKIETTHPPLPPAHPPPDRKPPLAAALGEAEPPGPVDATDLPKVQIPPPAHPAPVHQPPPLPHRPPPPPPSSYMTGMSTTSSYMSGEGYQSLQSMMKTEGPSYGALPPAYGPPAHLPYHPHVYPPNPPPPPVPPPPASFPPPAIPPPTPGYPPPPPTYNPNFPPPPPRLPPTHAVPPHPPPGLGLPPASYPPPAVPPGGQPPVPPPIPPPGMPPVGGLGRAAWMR
# [4] = Antiproliferative activity against Chinese hamster CHL cells after 72 hrs by Celltiter-Glo assay; conditions: Cricetulus griseus
# [5] = test system: A-375; test: Antiproliferative activity against human A375 cells after 72 hrs by Celltiter-Glo assay; type: functional; conditions: A-375, 72 h; summary of the method: as §1
# [6] = test system: A-431; test: Antiproliferative activity against human A431 cells after 72 hrs by Celltiter-Glo assay; type: functional; conditions: A-431, 72 h; summary of the method: as §1
# [7] = test system: SK-N-BE(2)-M17; test: Antiproliferative activity against human BE(2)-M17 cells after 72 hrs by Celltiter-Glo assay; type: functional; conditions: SK-N-BE(2)-M17, 72 h; summary of the method: as §1
# [8] = test system: GISTT1; test: Antiproliferative activity against human GISTT1 cells after 72 hrs by Celltiter-Glo assay; type: functional; conditions: GISTT1, 72 h; summary of the method: as §1
# [9] = test system: COLO 205; test: Antiproliferative activity against human COLO205 cells after 72 hrs by Celltiter-Glo assay; type: functional; conditions: COLO 205, 72 h; summary of the method: as §1
# [10] = test system: Ramos; test: Antiproliferative activity against human Ramos cells after 72 hrs by Celltiter-Glo assay; type: functional; summary of the method: as §1
# [11] = test system: HL-60; test: Antiproliferative activity against human HL60 cells after 72 hrs by Celltiter-Glo assay; type: functional; conditions: HL-60, 72 h; summary of the method: as §1
# [12] = test system: MOLM-13; test: Antiproliferative activity against human MOLM13 cells after 72 hrs by Celltiter-Glo assay; type: functional; conditions: MOLM-13, 72 h; summary of the method: as §1
# [13] = test system: MOLM-14; test: Antiproliferative activity against human MOLM14 cells after 72 hrs by Celltiter-Glo assay; type: functional; conditions: MOLM-14, 72 h; summary of the method: as §1
# [14] = test system: OCI-AML-3; test: Antiproliferative activity against human OCI-AML3 cells after 72 hrs by Celltiter-Glo assay; type: functional; conditions: OCI-AML-3, 72 h; summary of the method: as §1
# [15] = test system: SKM-1; test: Antiproliferative activity against human SKM1 cells after 72 hrs by Celltiter-Glo assay; type: functional; conditions: SKM-1, 72 h; summary of the method: as §1
# [16] = test system: U-937; test: Antiproliferative activity against human U937 cells after 72 hrs by Celltiter-Glo assay; type: functional; conditions: U-937, 72 h; summary of the method: as §1
# [17] = Antiproliferative activity against human MEC2 cells after 72 hrs by Celltiter-Glo assay; type: functional; conditions: MEC2, 72 h; summary of the method: as §1
# [18] = Antiproliferative activity against CHO cells after 72 hrs by Celltiter-Glo assay; type: cell-based, Cricetulus griseus; conditions: chinese hamster; summary of the method: as §1
# [19] = test system: MV4-11; test: Induction of apoptosis in human MV4-11 cells assessed as decrease in caspase-3 level after 24 hrs by immunoblotting analysis; type: functional, cell-based
# [20] = organism: Homo sapiens; test: Induction of apoptosis in human MEC1 cells assessed as decrease in caspase-3 level after 24 hrs by immunoblotting analysis; type: functional, cell-based
# [21] = test system: HL-60; test: Induction of apoptosis in human HL60 cells assessed as decrease in caspase-3 level after 24 hrs by immunoblotting analysis; type: functional, cell-based
# [22] = test system: MV4-11; test: Induction of apoptosis in human MV4-11 cells assessed as decrease in MCL-1 level at 0.01 uM after 24 hrs by immunoblotting analysis; type: functional, cell-based
# [23] = organism: Homo sapiens; test: Induction of apoptosis in human MEC1 cells assessed as decrease in MCL-1 level at 0.01 uM after 24 hrs by immunoblotting analysis; type: functional, cell-based
# [24] = test system: HL-60; test: Induction of apoptosis in human HL60 cells assessed as decrease in MCL-1 level at 0.01 uM after 24 hrs by immunoblotting analysis; type: functional, cell-based
# [25] = test system: MV4-11; test: Induction of apoptosis in human MV4-11 cells assessed as decrease in c-MYC level at 0.01 uM after 24 hrs by immunoblotting analysis; type: functional, cell-based
# [26] = organism: Homo sapiens; test: Induction of apoptosis in human MEC1 cells assessed as decrease in c-MYC level at 0.01 uM after 24 hrs by immunoblotting analysis; type: functional, cell-based
# [27] = test system: HL-60; test: Induction of apoptosis in human HL60 cells assessed as decrease in c-MYC level at 0.01 uM after 24 hrs by immunoblotting analysis; type: functional, cell-based
structure (smiles),measurement,setting,value
COCC(=O)N[C@H]1CC[C@H](Nc2cc(-c3csc(NCC4CCOCC4)n3)c(Cl)cn2)CC1,GI50,[1],> 10000 nM
same,GI50,[2],> 10000 nM
same,IC50,[3],1890 nM
same,GI50,[4],> 10000 nM
N[C@H]1CC[C@H](CNc2cc(-c3csc(NCC4CCOCC4)n3)c(Cl)cn2)CC1,GI50,[1],1900 nM
same,GI50,[2],> 10000 nM
same,IC50,[3],84 nM
same,GI50,[4],3900 nM
COCCN[C@H]1CC[C@H](Nc2cc(-c3csc(NCC(F)(F)F)n3)c(Cl)cn2)CC1,GI50,[1],752 nM
same,GI50,[2],1100 nM
same,IC50,[3],17 nM
same,GI50,[4],877 nM
COCCN[C@H]1CC[C@H](Nc2cc(-c3csc(NCC4CC4)n3)c(Cl)cn2)CC1,GI50,[1],740 nM
same,GI50,[2],890 nM
same,IC50,[3],96 nM
same,GI50,[4],1400 nM
COCCN[C@H]1CC[C@H](Nc2cc(-c3csc(NCC4CCCCC4)n3)c(Cl)cn2)CC1,GI50,[1],820 nM
same,GI50,[2],850 nM
same,IC50,[3],27 nM
same,GI50,[4],8000 nM
CCOCCN[C@H]1CC[C@H](Nc2cc(-c3csc(NCC4CCOCC4)n3)c(Cl)cn2)CC1,GI50,[1],497 nM
same,GI50,[2],634 nM
same,IC50,[3],51 nM
same,GI50,[4],2820 nM
CC(=O)N[C@H]1CC[C@H](Nc2cc(-c3csc(NCC4CCOCC4)n3)c(Cl)cn2)CC1,GI50,[1],3600 nM
same,GI50,[2],> 10000 nM
same,IC50,[3],101 nM
same,GI50,[4],> 10000 nM
COCCN[C@H]1CC[C@H](Nc2cc(-c3csc(NCC4C5CC6CC(C5)CC4C6)n3)c(Cl)cn2)CC1 (some centres undefined),GI50,[1],3460 nM
same,GI50,[2],6310 nM
same,IC50,[3],94 nM
same,GI50,[4],2040 nM
COCCN[C@H]1CC[C@H](Nc2cc(-c3csc(NCC4CCC4)n3)c(Cl)cn2)CC1,GI50,[1],> 10000 nM
same,GI50,[2],2260 nM
same,IC50,[3],107 nM
same,GI50,[4],1290 nM
Clc1cnc(Nc2ccccc2)cc1-c1csc(NCC2CCOCC2)n1,GI50,[1],> 10000 nM
same,GI50,[2],> 10000 nM
same,IC50,[3],238 nM
same,GI50,[4],> 10000 nM
COCCN[C@H]1CC[C@H](Nc2cc(-c3csc(NCC4CCOC4)n3)c(Cl)cn2)CC1 (some centres undefined),GI50,[1],493 nM
same,GI50,[2],883 nM
same,IC50,[3],90 nM
same,GI50,[4],> 10000 nM
COCCN[C@H]1CC[C@H](Nc2cc(-c3csc(NCC4CCOCC4)n3)ccn2)CC1,GI50,[1],910 nM
same,GI50,[2],2500 nM
same,IC50,[3],114 nM
same,GI50,[4],1200 nM
COCCN[C@H]1CC[C@H](Nc2cc(-c3csc(NCc4ccccc4)n3)c(Cl)cn2)CC1,GI50,[1],330 nM
same,GI50,[2],470 nM
same,IC50,[3],14 nM
same,GI50,[4],1000 nM
COCCNc1cc(-c2csc(NCC3CCOCC3)n2)c(Cl)cn1,GI50,[1],> 10000 nM
same,GI50,[2],> 10000 nM
same,IC50,[3],1040 nM
same,GI50,[4],> 10000 nM
COCCN[C@H]1CC[C@H](Nc2cc(-c3csc(NCC4CCOCC4)n3)c(C)cn2)CC1,GI50,[1],1620 nM
same,GI50,[2],3560 nM
same,IC50,[3],253 nM
same,GI50,[4],5010 nM
CCc1cnn2c(NCc3ccc[n+]([O-])c3)cc(N3CCCC[C@H]3CCO)nc12 [DINACICLIB],GI50,[2],3.6 nM
same,GI50,[5],11 nM
same,GI50,[6],11 nM
same,GI50,[7],21 nM
same,GI50,[8],8.8 nM
same,GI50,[9],6.8 nM
same,GI50,[10],8.6 nM
same,GI50,[11],8 nM
same,GI50,[12],3.3 nM
same,GI50,[13],4.5 nM
same,GI50,[14],13 nM
same,GI50,[15],11 nM
same,GI50,[16],10 nM
same,GI50,[17],11 nM
same,GI50 at 72 h,[18],160 nM
same,Activity,[19],Dose-dependent effect
same,Activity,[20],Dose-dependent effect
same,Activity,[21],Dose-dependent effect
same,Activity,[22],Active
same,Activity,[23],Active
same,Activity,[24],Active
same,Activity,[25],Active
same,Activity,[26],Active
same,Activity,[27],Active
